For four compounds, IC50 results are on record in ChEMBL document CHEMBL1123626, “Novel irreversible ligands specific for "peripheral" type benzodiazepine receptors: (+/-)-, (+)-, and (-)-1-(2-chlorophenyl)-N-(1-methylpropyl)-N- (2-isothiocyanatoethyl)-3-isoquinolinecarboxamide and 1-(2-isothiocyanatoethyl)-7-chloro-1,3-dihydro-5-(4-chlorophenyl )-2H-1,4-benzodiazepin-2-one” (J Med Chem, 1987).

Assay [1] is described as follows: Inhibition of [3H]-PK 11195 binding to Peripheral Benzodiazepine Receptor of rat kidney tissue (50 mg protein).
Assay [2] can be described thus: Inhibition of [3H]-Ro- 5-4864 binding to Peripheral Benzodiazepine Receptor of rat kidney (62 mg protein).
A short description of assay [3]: Inhibition of [3H]-PK 11195 binding to Peripheral Benzodiazepine Receptor of rat brain tissue (263 mg protein).
The nature of assay [4]: Inhibition of [3H]-Ro- 5-4864 binding to Peripheral Benzodiazepine Receptor of rat brain (255 mg protein).
Assay [5] in a line: Inhibition of [3H]-Ro- 5-4864 binding to Peripheral Benzodiazepine Receptor of rat kidney (22 mg protein). The method in brief: (§1)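 Kidneys from male Sprague-Dawley rats (150-200 g), decapitated, were decapsulated, minced, and homogenized in ice-cold 50 mM potassium phosphate (pH 7.0). The homogenate was spun at 23000 g for 20 min at 4 °C and the pellet resuspended. Tritiated radioligand was used at 1 nM against six inhibitor concentrations in triplicate. IC50 and pseudo Hill coefficient are given as means of two experiments.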

Assay [6] can be described thus: Inhibition of [3H]-PK 11195 binding to Peripheral Benzodiazepine Receptor of rat kidney tissue (22 mg protein). The method in brief: as §1
A short description of assay [7]: Inhibition of [3H]-PK 11195 binding to Peripheral Benzodiazepine Receptor of rat brain tissue (110 mg protein). The method in brief:
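Brain membrane binding used 1 nM tritiated radioligand, with six inhibitor concentrations each run in triplicate. Protein per assay was as specified. IC50 in nmol/L and pseudo Hill coefficient are reported as means of two independent experiments.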

Assay [8] can be described thus: Inhibition of [3H]-Ro- 5-4864 binding to Peripheral Benzodiazepine Receptor of rat kidney (110 mg protein). A digest of the protocol: as §1
Assay [9] in a line: Inhibition of [3H]-PK 11195 binding to Peripheral Benzodiazepine Receptor of rat kidney tissue (110 mg protein). A digest of the protocol: as §1

Turning to `O=C1CN=C(c2ccc(Cl)cc2)c2cc(Cl)ccc2N1CCN=C=S`, the IC50 is 1.2 nM l-1 in [1], 1.2 nM l-1 in [2], 2.1 nM l-1 in assay [3] and 2.1 nM l-1 in [4].
For `CCC(C)N(CCN=C=S)C(=O)c1cc2ccccc2c(-c2ccccc2Cl)n1` (racemic), the IC50 came out at 2.9 nM l-1 in assay [1], 2 nM l-1 in assay [2], 15 nM l-1 in [3] and 3 nM l-1 in [4].
With `CCC(C)N(CCN=C=S)C(=O)c1cc2ccccc2c(-c2ccccc2Cl)n1` (single isomer, unassigned; (-)), the IC50 in assay [5] is given as 2.9 nM l-1; in assay [6] it was 3.9 nM l-1; in assay [7] it was 10 nM l-1; in [8], 6.3 nM l-1.
Take `CCC(C)N(CCN=C=S)C(=O)c1cc2ccccc2c(-c2ccccc2Cl)n1` (stereo in doubt; 11b): the IC50 in assay [5] is 1.2 nM l-1; in assay [6] it was 1.6 nM l-1; in assay [9], 3.5 nM l-1; in assay [8], 2.9 nM l-1.
